The values that follow come from article PMC9041536 (RSC Advances, 2021).

For orientation: IC50 means the concentration that inhibits the measured activity by half. For orientation: zone of inhibition means the size of the clear area around the sample on an inoculated plate.

Series [1] relates to human neuroblastoma (SH-SY5Y). Nature of the series: SRB cytotoxicity assay, SH-SY5Y. It is filed as cell-based. Conditions: for IC50: Homo sapiens, SH-SY5Y, 72 h, read-out: Cytotoxicity (IC50) SH-SY5Y.
In series [2] the test system is human mammary gland adenocarcinoma (MDA-MB-231). The series is described as follows: SRB cytotoxicity assay, MDA-MB-231. In kind it is cell-based. Conditions: MDA-MB-231, 72 h, read-out: Cytotoxicity (IC50) MDA-MB-231. Background: In SRB staining, fixed cells bind dye roughly in proportion to their protein.
Series [3] has as its system human colorectal adenocarcinoma (HT-29). Nature of the series: SRB cytotoxicity assay, HT-29. In kind it is cell-based. Conditions: HT-29, 72 h, read-out: Cytotoxicity (IC50) HT-29.
Series [4] has as its system human squamous cell carcinoma (FaDu). The series is described as follows: SRB cytotoxicity assay, FaDu. Conditions: 72 h, read-out: Cytotoxicity (IC50) FaDu. In kind it is cell-based.
A short description of series [5]: SRB cytotoxicity assay, normal cell line CL. It is filed as cell-based. Conditions: human, CL cells (normal liver hepatic cell line).
Series [6] concerns human intrahepatic cholangiocarcinoma (KKU-M213). The series is described as follows: SRB cytotoxicity assay, KKU-M213. It is filed as cell-based. Conditions: KKU-M213, 72 h, read-out: Cytotoxicity (IC50) KKU-M213.
Series [7] concerns human lung carcinoma (A-549). The series is described as follows: SRB cytotoxicity assay, A-549. Conditions: A549, 72 h, read-out: Cytotoxicity (IC50) A-549. It is filed as cell-based.
Series [8] has as its system six cancer cell lines, KKU-M213, FaDu, HT-29, MDA-MB-231, A-549, and SH-SY5Y. Nature of the series: SRB cytotoxicity assay, all tested cancer cell lines. It is filed as cell-based, human. Conditions: for Cytotoxicity (in words): under tested concentrations (0.1–50 μM). Summed up: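 Sulforhodamine B assay, slightly modified, with ellipticine as positive control. Compounds were in 10% DMSO and tested over 0.1–50 μM. Cells exposed for 72 h at 37 °C, 5% CO2, humidified. Fixed with 10% TCA, stained with 0.4% SRB, unbound dye washed off with 1% acetic acid, bound dye solubilised in 10 mM Tris base (pH 10.5). A510 read. IC50 is the concentration giving 50% growth inhibition.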

For series [9], the system named is E. coli (ATCC 25922). The series is described as follows: Agar well diffusion method, E. coli. Conditions: Escherichia coli, ATCC25922, read-out: zone of inhibition E. coli. In kind it is cell-based. The method in brief:
(§1)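 Bacteria swabbed onto Mueller–Hinton agar, then 6 mm wells cut with a sterile cork borer. Each well received 20 µL of test compound dissolved in DMSO at 5 mg mL−1. Plates held 30 min in a refrigerator for diffusion, then incubated at 37 °C for 16–20 h. Inhibition zone measured in mm. Negative control: 10% DMSO.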
In general terms: Agar diffusion results depend on both activity and mobility in agar.

For series [10], the system named is S. aureus (ATCC 25923). The series is described as follows: Agar well diffusion method, S. aureus. Conditions: Staphylococcus aureus, ATCC25923, read-out: zone of inhibition S. aureus. It is filed as cell-based. Summed up:
as §1

For series [11], the system named is P. aeruginosa (ATCC 27853). The series is described as follows: Agar well diffusion method, P. aeruginosa. Conditions: Pseudomonas aeruginosa, ATCC27853, read-out: zone of inhibition P. aeruginosa. In kind it is cell-based. Summed up:
as §1

Take `CCCC(=O)Oc1c(C)c(O)c(C(=O)/C=C/c2ccccc2)c(OC)c1C` [Compound 2a, 2′-Hydroxy-4′-butyryloxy-6′-methoxy-3′,5′-dimethylchalcone]: the 50% inhibitory concentration (IC50) is 27.6 µM in [1]; 38.2 µM in series [2]; 35.8 µM in series [3]; 31.2 µM in [4]; 30.1 µM in series [6]; over 50 µM in series [7]. Besides, half-maximal inhibition in series [5] (IC50 at 72 h) required 32.8 µM.

As for `CCCCCC(=O)Oc1c(C)c(O)c(C(=O)/C=C/c2ccccc2)c(OC)c1C` [Compound 2b, 2′-Hydroxy-4′-caproyloxy-6′-methoxy-3′,5′-dimethylchalcone], the IC50 in series [1] amounted to 5.2 µM; in series [2], 18.1 µM; in series [3] it was 26.6 µM; in [4], 18.9 µM; in series [6], 21.3 µM; in [7], 24.8 µM. For the same compound, the “Selectivity Index (SI) SH-SY5Y” value in series [1] (ratio of IC50 on normal cell (CL) divided by that on cancer cell) is given as 4.53. The compound also returned an IC50 at 72 h in series [5] of 23.5 µM.

`CCCCCCCC(=O)Oc1c(C)c(O)c(C(=O)/C=C/c2ccccc2)c(OC)c1C` [Compound 2c, 2′-Hydroxy-4′-capryloyloxy-6′-methoxy-3′,5′-dimethylchalcone]: the half-inhibitory concentration (IC50) in series [1] was 18 µM; in series [2] it was 25.9 µM; in series [3], 26.6 µM; in series [4], 20.6 µM; in [6], 24.4 µM; in series [7], over 50 µM. In addition, in [5], the IC50 at 72 h stood at 25.2 µM.

Consider `CCCCCCCCCC(=O)Oc1c(C)c(O)c(C(=O)/C=C/c2ccccc2)c(OC)c1C` [Compound 2d, 2′-Hydroxy-4′-caprinoyloxy-6′-methoxy-3′,5′-dimethylchalcone], for which the half-inhibitory concentration (IC50) in series [1] was 24.8 µM; in series [2], 36.7 µM; in series [3], over 50 µM; in series [4] it was 34.7 µM; in series [6] it was over 50 µM; in series [7] it was over 50 µM. This compound also displayed a 50% inhibitory concentration (IC50) at 72 h in [5] of 41.9 µM.

As to `COc1c(C)c(OC(C)=O)c(C)c(O)c1C(=O)/C=C/c1ccccc1` [Compound 2f, 2′-Hydroxy-4′-acetyloxy-6′-methoxy-3′,5′-dimethylchalcone], the IC50 was 28.6 µM in series [1]; 40.3 µM in [2]; 38.6 µM in series [3]; 36.5 µM in series [4]; 43 µM in series [6]; over 50 µM in series [7]. This compound also displayed a 50% inhibitory concentration (IC50) at 72 h in series [5] of 31 µM.

Regarding `COc1c(C)c(OCc2ccccc2)c(C)c(O)c1C(=O)/C=C/c1ccccc1` [Compound 2h, 2′-Hydroxy-4′-benzyloxy-6′-methoxy-3′,5′-dimethylchalcone], the concentration for half-maximal inhibition (IC50) in series [1] was found to be 16.4 µM; in [2] it was 26.9 µM; in series [3] it was 27.5 µM; in series [4], 14 µM; in series [6], 23.2 µM; in series [7] it was 9.99 µM. Besides, the IC50 at 72 h in series [5] is 22.6 µM.

On to `C=CCOc1c(C)c(O)c(C(=O)/C=C/c2ccccc2)c(OC)c1C` [Compound 2i, 2′-Hydroxy-4′-allyloxy-6′-methoxy-3′,5′-dimethylchalcone], for which the IC50 was determined as 28.2 µM in series [1]; 39.1 µM in series [2]; 34.6 µM in series [3]; 29 µM in [4]; 31.3 µM in series [6]; 36.7 µM in series [7]. This compound came in with an IC50 at 72 h in series [5] of 31.7 µM.

With `COc1c(C)c(OC(=O)c2ccccc2)c(C)c(O)c1C(=O)/C=C/c1ccccc1` [Compound 2k, 2′-Hydroxy-4′-benzoyloxy-6′-methoxy-3′,5′-dimethylchalcone], the concentration for half-maximal inhibition (IC50) in series [1] is 20.2 µM; in [2], over 50 µM; in series [3], 32.5 µM; in series [4], 37.9 µM; in [6] it was over 50 µM; in series [7] it was 41.3 µM. Besides, the IC50 at 72 h in series [5] is over 50 µM.

Consider `COc1c(C)c(OC(=O)c2ccc(C)cc2)c(C)c(O)c1C(=O)/C=C/c1ccccc1` [Compound 2l, 2′-Hydroxy-4′-(p-toluoyloxy)-6′-methoxy-3′,5′-dimethylchalcone], for which the IC50 turned out to be 15.6 µM in series [1]; 25.1 µM in [2]; 26.8 µM in series [3]; 22.1 µM in series [4]; 28.9 µM in series [6]; 22.4 µM in series [7]. In addition, the IC50 at 72 h in series [5] was 25.4 µM.

Consider `COc1c(C)c(OS(=O)(=O)c2ccc3ccccc3c2)c(C)c(O)c1C(=O)/C=C/c1ccccc1` [Compound 2n, 2′-Hydroxy-4′-(2-naphthalenesulfonyl)oxy-6′-methoxy-3′,5′-dimethylchalcone], for which the 50% inhibitory concentration (IC50) in series [1] was 16.4 µM; in series [2], 39.8 µM; in [3] it was 24.7 µM; in [4] it was 21.1 µM; in series [6] it was 27.8 µM; in series [7], over 50 µM. The same compound displayed an IC50 at 72 h in [5] of 30.4 µM.

Take `COc1c(C)c(OC(C)=O)c(C)c(OC(C)=O)c1C(=O)/C=C/c1ccccc1` [Compound 5f, 2′,4′-Diacetyloxy-6′-methoxy-3′,5′-dimethylchalcone]: the half-maximal inhibitory concentration (IC50) came out at 18.8 µM in series [1]; 29.8 µM in [2]; 36.5 µM in series [3]; 33.6 µM in series [4]; 28 µM in [6]; 15.4 µM in [7]. Besides, the “Cytotoxicity (in words)” value in series [8] is “poor cytotoxicity”. The compound also registered a half-maximal inhibitory concentration (IC50) at 72 h in series [5] of 27.4 µM.

For `COc1c(C)c(OC)c(C(=O)/C=C/c2ccccc2)c(OC)c1C` [Compound 5g, 2′,4′,6′-Trimethoxy-3′,5′-dimethylchalcone], the IC50 is 12.6 µM in series [1]; 29.8 µM in [2]; 12.6 to 29.8 µM in [8] (Homo sapiens, read-out: IC50 on all tested cancer cell lines); 21.9 µM in series [3]; 19.3 µM in series [4]; 23.5 µM in series [6]. Further, the IC50 in series [7] was found to be 22.7 µM. The “Cytotoxicity (in words)” value in series [8] was “moderate cytotoxicity”. For the same compound, in series [5], inhibition was half-maximal at 18.7 µM (IC50 at 72 h).

For the compound `COc1c(C)c(O)c(C)c(O)c1C(=O)/C=C/c1ccccc1` [DMC, 2′,4′-Dihydroxy-6′-methoxy-3′,5′-dimethylchalcone], the IC50 in series [1] came to 13.1 µM; in [2] it was 37.6 µM; in [3], 38.6 µM; in series [4], 37.6 µM; in series [6] it was 29.4 µM; in [7], 19.9 µM. Moreover, the zone of inhibition at 5 µg/mL in [9] came to 8 mm; in series [10], 9 mm; in series [11] it was 8 mm. This compound also displayed a half-inhibitory concentration (IC50) at 72 h in series [5] of 15.6 µM.

As to `Cc1c2ccncc2c(C)c2c1[nH]c1ccccc12` [Ellipticine, reference compound], the half-maximal inhibitory concentration (IC50) in series [1] was 2.64 µM; in series [2], 2.8 µM; in [3] it was 2.15 µM; in series [4], 2.03 µM; in [6], 2.4 µM; in series [7] it was 1.14 µM. Further, the IC50 at 72 h in series [5] was determined as 2.07 µM.
